In PubChem BioAssay AID686992 (Broad Institute, 2013):
Several values for one entry are separate records, joined by “and”; a condition that tells them apart may be missing. Equal entries are not always repeated. The whole screen tested about 260,000 compounds, of which about 960 (0.37%) were called active. This excerpt belongs to a sample that is enriched for actives. A number with no mark means an inactive call.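 Rule for the calls: active = mean E-selectin-positive cell signal at least 10% of the positive control, reached in at least 60% of replicates, without over 20% cell loss; inconclusive = no rule given, readout overlaps actives, possibly toxicity-flagged; inactive = the rest, including those meeting only one limit.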

These compounds were tested against E-selectin (Homo sapiens) (UniProt P16581) (assay: inducers of endothelial E-selectin expression – imaging, HUVEC, immunofluorescence imaging, single point, primary screen (AID 686992;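 note: signal is the percent of cells scored E-selectin positive by PE staining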)). Settings: at 7.58 µM, hits give high values, normalized: neutral wells 0, TNF-alpha wells 100.
E-selectin (Homo sapiens), sequence (P16581 whole entry, looked up): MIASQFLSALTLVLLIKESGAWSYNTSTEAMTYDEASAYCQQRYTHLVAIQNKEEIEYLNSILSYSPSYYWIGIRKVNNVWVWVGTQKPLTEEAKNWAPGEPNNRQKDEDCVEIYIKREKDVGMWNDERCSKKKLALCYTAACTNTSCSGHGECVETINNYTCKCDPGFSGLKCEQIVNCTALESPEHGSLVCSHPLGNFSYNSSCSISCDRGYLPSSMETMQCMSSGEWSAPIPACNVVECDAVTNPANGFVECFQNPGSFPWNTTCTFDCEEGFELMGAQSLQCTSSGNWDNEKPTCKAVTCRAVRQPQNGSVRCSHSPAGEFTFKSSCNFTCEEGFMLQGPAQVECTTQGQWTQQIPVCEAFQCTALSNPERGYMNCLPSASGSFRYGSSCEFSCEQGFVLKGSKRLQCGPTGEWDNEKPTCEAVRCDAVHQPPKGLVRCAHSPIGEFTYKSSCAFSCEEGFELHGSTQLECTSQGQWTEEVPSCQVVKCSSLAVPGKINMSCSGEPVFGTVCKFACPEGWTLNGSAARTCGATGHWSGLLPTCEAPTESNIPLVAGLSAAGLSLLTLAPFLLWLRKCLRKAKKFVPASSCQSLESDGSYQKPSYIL
Summary of the method: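 Assay system: HUVEC, human umbilical vein endothelial cells / Amount: 3,000 HUVEC/well / Controls: TNF-alpha positive control, DMSO neutral control / Compound dosing: single concentration / Medium: EGM-2 over gelatin coat / Evaluation: percent E-selectin-positive cells / Signal: immunofluorescence imaging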
With `COc1ccc(C2=NN(C(=O)c3cccnc3)C(c3ccccc3)C2)cc1` (stereo not drawn) the activation was -2.28%. `O=C(NN=Cc1ccco1)C(=O)Nc1ccc(Cl)c([N+](=O)[O-])c1` was tested, and the activation was -0.0805%. With `Cc1nc(N2CCN(c3ccccn3)CC2)c2c(C)c(C(=O)Nc3ccc(F)cc3)sc2n1` the activation was 86% (active). `Cn1cnc(S(=O)(=O)N2C[C@@H](O)COC[C@H]3O[C@@H](CC(=O)NCc4ccc(F)cc4)CC[C@@H]32)c1` gave an activation of -0.0625%. For `CCc1nc2c(OCCOc3ccccc3)cccn2c1N(C)C(=O)c1ccc(OC)cc1`, the activation was -0.197%. Work on `C[C@H](CO)N1C[C@H](C)[C@@H](CN(C)S(=O)(=O)c2ccc([N+](=O)[O-])cc2)OCc2ccccc2-c2c(n(C)c3ccccc23)C1=O` yielded an activation of 0.251%. `CO[C@H]1CN(C)C(=O)c2ccc(NC(=O)CC(F)(F)F)cc2OC[C@H](C)N(C(=O)C2CC2)C[C@H]1C` was tested, and the activation was -0.112%. For `C[C@H]1CN([C@@H](C)CO)C(=O)Cc2cc(NS(C)(=O)=O)ccc2O[C@@H]1CN(C)S(=O)(=O)c1cccs1`, the activation was -0.124%. In the case of `Cc1ccc(Nc2nc(Cl)c(C=O)s2)cc1`, the activation is reported as 48.9% (active). `C=CCC[C@H](CCCCC)OC(=O)/C=C/[C@H](O)[C@@H](O)C[C@@H](O)CC=C` showed an activation of -5.32%. `C[C@@H]1CN([C@H](C)CO)C(=O)c2cccc(NC(=O)Nc3cccc4ccccc34)c2O[C@@H]1CN(C)C(=O)Nc1cccc2ccccc12` gave an activation of -0.224%. For `COc1ccc(C(C)(O)c2nc(-c3ccc(C)c(C)c3)cs2)cc1` (stereo not drawn), the activation was -0.298%. `COc1ccccc1S(=O)(=O)N[C@@H]1CC[C@H](CCn2cc(C3CCCC3)nn2)O[C@H]1CO` showed an activation of -0.101%. `O=C(c1ccccn1)N1CC2(C1)[C@@H](c1ccccc1)[C@@H](CO)N2C(=O)C1CCCCC1` gave an activation of 1.98%. Work on `O=C(CCCn1c(=O)c2sccc2n(CC(=O)NCC2CCCO2)c1=O)NCc1ccco1` (stereo not drawn) yielded an activation of 8.64%. `O=C(CNS(=O)(=O)c1ccccc1)N1CCN(C(=O)c2ccco2)CC1` showed an activation of 0.056%. `C[C@H](CO)N1C[C@H](C)[C@@H](CN(C)Cc2ccc(C(=O)O)cc2)Oc2ccc(NC(=O)Cn3cnnn3)cc2CC1=O` gave an activation of 2.12%. `Cc1ccc(Nc2nnc(SC(C)C(=O)NC3CC3)s2)cc1` (stereo not drawn) showed an activation of -0.687%. Work on `COc1ccc(NC(=O)C(c2ccncc2)n2c(=O)c(-c3cc4ccccc4[nH]3)nc3ccccc32)cc1` (stereo not drawn) yielded an activation of 0.124%. In the case of `CSc1ncccc1C(=O)N1CCCC(Nc2ccc(F)c(F)c2)C1` (stereo not drawn), the activation is reported as -0.156%. `Cc1noc(C)c1NC(=O)Nc1ccc2c(c1)CC(=O)N([C@H](C)CO)C[C@@H](C)[C@@H](CN(C)Cc1ccc(C(F)(F)F)cc1)O2` gave an activation of -0.087%. `C[C@@H]1CN([C@H](C)CO)C(=O)Cc2cc(NC(=O)Nc3ccccc3)ccc2O[C@H]1CN(C)Cc1ccc(Cl)c(Cl)c1` was tested, and the activation was 0.392%. Compound `C[C@H]1CN([C@@H](C)CO)C(=O)Cc2cc(NC(=O)Cn3cnnn3)ccc2O[C@H]1CN(C)Cc1ccc(C(=O)O)cc1` has an activation of -4.49%. `COC(=O)C1=C(C)N(Cc2ccc(C(F)(F)F)cc2)C(=NCc2ccc(C(F)(F)F)cc2)NC1c1cccc(Cl)c1` (stereo not drawn) showed an activation of -0.458%. `CC(C)(C)OC(=O)N[C@H](C(=O)OC(C)(C)C)c1ccc(Br)cc1` showed an activation of 0.0795%. With `COc1ccc(CN(C)C[C@H]2Oc3ccc(NC(=O)Cn4cnnn4)cc3CC(=O)N([C@@H](C)CO)C[C@@H]2C)cc1` the activation was 52.1% (active). `CNC(=O)C1CN(C(=O)c2cccc(S(=O)(=O)N3CCc4ccccc43)c2)c2ccccc2O1` (stereo not drawn) gave an activation of -0.207%. `COc1ccc(-c2ccccc2[C@H]2[C@@H](C#N)N(C(=O)C3CCC3)[C@@H]2CO)cc1` gave an activation of -0.0965%. In the case of `CC(C)C(c1nnnn1C1CCCCC1)N1CCN(C(=O)c2ccco2)CC1` (stereo not drawn), the activation is reported as 39.5% (active). `Cc1ccc(C)c(NC(=O)CN(C)C(=O)COc2ccc3ccccc3c2)c1` was tested, and the activation was -0.121%. For `COc1ccc2sc(-c3ccc(N(C)C)cc3)c(-c3ccc4cc[nH]c4c3)c2c1`, the activation was 0.675%. Work on `CC(=O)OCC1(O)CC23CCC4c5ccoc5CCC4(C)C2CCC1C3` (stereo not drawn) yielded an activation of 0.708%. For `C[C@H](CO)N1C[C@H](C)[C@@H](CN(C)S(=O)(=O)c2ccc(F)cc2)Oc2c(NC(=O)Nc3ccccc3)cccc2C1=O`, the activation was 0.238% and 0.231%. With `Cc1ccc(S(=O)(=O)N2CCN(C(=O)Cc3sc(C)nc3-c3ccc(F)cc3)CC2)c(C)c1` the activation was 62.2% (active). Compound `O=C(Nc1ccc(S(=O)(=O)N2CCCCC2)cc1)C1CC(=O)N(c2ccc(F)cc2)C1` (stereo not drawn) has an activation of -0.119%. For `O=C(NC(=S)Nc1ncccn1)c1ccccc1Br`, the activation was -0.09%. Work on `CC(C)C[C@H]1CN([C@@H](CC(C)C)CN2CCC[C@@H]2CN2C(=O)C(=O)NC[C@@H]2Cc2ccccc2)C(=O)C(=O)N1CCc1ccccc1` yielded an activation of 0.726%. For `O=C(c1ccccc1)N1C[C@H]2[C@@H](c3ccccc31)[C@H](CO)N2Cc1ccccc1F`, the activation was 0.376%. `CS(=O)(=O)N1[C@H](CO)[C@H](c2ccccc2)C12CN(C(=O)C1CC1)C2` showed an activation of 0.098%. `COc1ccc(S(=O)(=O)N(C)C[C@H]2Oc3ccc(NC(=O)Nc4c(C)noc4C)cc3CC(=O)N([C@@H](C)CO)C[C@H]2C)cc1` showed an activation of -4.24%. With `O=S(=O)(NCCCN1CCOCC1)c1ccc(F)c(Cl)c1` the activation was 82.5% (active). `CCOCCCn1c(NN)nc2ccccc2c1=O` gave an activation of -0.132%. `Cc1nc(N2CCC(C)CC2)c2c(C)c(C(=O)Nc3cc(F)ccc3C)sc2n1` gave an activation of 0.651%. `C[C@H](CO)N1C[C@H](C)[C@@H](CN(C)Cc2ccc(C(F)(F)F)cc2)Oc2ccc(NC(=O)CCC(F)(F)F)cc2C1=O` was tested, and the activation was 63.1% (active). In the case of `COC(=O)C[C@@H]1CC[C@@H]2[C@H](COc3ccc(NC(=O)c4cccc(F)c4)cc3C(=O)N2C)O1`, the activation is reported as 0.16%. `CCOC(=O)C(=Cc1ccccc1)C(=O)c1ccccc1` was tested, and the activation was -0.023%. With `C[C@@H]1CN([C@H](C)CO)C(=O)c2cccc(NS(C)(=O)=O)c2O[C@@H]1CN(C)C(=O)Nc1cccc2ccccc12` the activation was 91.3% (active). `COc1ccc(CCCNC(=O)C2Cc3c(-c4cccc(C(N)=O)c4)ccnc3O2)cc1` (stereo not drawn) was tested, and the activation was 0.751%. `Cc1cc(C)n2c(Nc3c(C)cccc3C)c(CCc3ccccc3)nc2n1` gave an activation of 0.0345%. With `CC(C)NC(=O)Nc1ccc2c(c1)C(=O)N([C@@H](C)CO)C[C@@H](C)[C@H](CN(C)Cc1ccc(C(=O)O)cc1)O2` the activation was 56.9% (active). `COC(=O)C[C@H]1CC[C@H]2[C@H](COc3ccc(NC(=O)C4CC4)cc3C(=O)N2C)O1` was tested, and the activation was -0.049%. With `COc1ccc(S(=O)(=O)N2C[C@H](O)COC[C@@H]3O[C@H](CC(=O)NCCN4CCCCC4)CC[C@H]32)cc1` the activation was 0.128%. `CCOC(=O)C1=C(C(=O)OCC)C2N(Cc3ccc(C#N)cc3)c3ccccc3[C@@]23C[C@@H](C(=O)OC)N(S(=O)(=O)c2ccc(F)cc2)C3=N1` (stereo partly drawn) gave an activation of -0.148%. Compound `Cc1cc(N2CCN(C(=O)OC(C)(C)C)C[C@H]2C)ccc1N1CCN(Cc2ccccc2)[C@H](C)C1` has an activation of 0.115%. For `C[C@H](CO)N1C[C@H](C)[C@@H](CN(C)Cc2ccc(C(F)(F)F)cc2)Oc2ccc(NC(=O)CCN3CCOCC3)cc2C1=O`, the activation was 3.76%. For `C[C@@H]1CN([C@@H](C)CO)C(=O)c2cc(Br)cnc2O[C@@H]1CN(C)C(=O)C1CCCCC1`, the activation was -0.284% and 0.234%. With `O=C(Cc1ccc(-n2c(=O)c3sccc3n(Cc3ccc(F)cc3)c2=O)cc1)NCc1ccco1` the activation was 159% (active). In the case of `CNS(=O)(=O)c1ccc(NC(=O)C2CC(=O)N(c3ccc(Cl)cc3)C2)cc1` (stereo not drawn), the activation is reported as 35.7% (active). Compound `COc1ccc(NC(=O)N(C)C[C@@H]2OCCCC[C@@H](C)Oc3ccc(NS(C)(=O)=O)cc3C(=O)N([C@@H](C)CO)C[C@H]2C)cc1` has an activation of 0.098%. In the case of `COc1ccc(C2c3[nH]c4ccccc4c3C[C@H]3C(=O)N(CC(C)C)CC(=O)N23)c(OC)c1` (stereo partly drawn), the activation is reported as 61.1% (active). Work on `COC(=O)C1=CN(c2c(C)cc(C)cc2C)C(N)=C(C#N)C1c1cccc(F)c1` (stereo not drawn) yielded an activation of -0.0735%. `COc1cccc(-c2nc3nc(C)cc(C)n3c2NC2CCCCC2)c1` showed an activation of -0.154%. For `COc1cccc2c1C(=O)c1c(O)c3c(c(O)c1C2=O)CC(O)(C(C)=NNC(=O)c1ccc(Cl)c(Cl)c1)CC3OC1CC(N)C(O)C(C)O1` (stereo not drawn), the activation was 160% (active). `CC1(C(=O)Nc2cccc3c2CCCC3)CCN1C(=O)C1(c2ccccc2)CC1` (stereo not drawn) gave an activation of 0.283%. With `O=Cc1cn(-c2ccccc2)nc1-c1ccccn1` the activation was 31.7% (active). Compound `CC(=O)N1C[C@@H](CO)[C@@H](N(C)C(=O)C(C)(C)C)C[C@H]1c1ccccc1Br` has an activation of -0.326%. `C[C@@H]1CN([C@@H](C)CO)C(=O)Cc2cc(NC(=O)C3CC3)ccc2O[C@@H]1CN(C)S(C)(=O)=O` gave an activation of -0.338%. In the case of `C[C@H]1CN([C@@H](C)CO)C(=O)c2cccc(NC(=O)Nc3ccc(C(F)(F)F)cc3)c2O[C@H]1CN(C)C(=O)NC1CCCCC1`, the activation is reported as -0.0925%.
